Data reported in PMC10238757 (Pharmacology Research & Perspectives, 2023).
Read-outs that look alike come from different tables or passages of the source. Marks after values point to notes of the source that are not given here.

Columns and labels:
healthy participants [1] = test: Safety and tolerability, relative bioavailability and food effect; assay type: in vivo, human
Method in brief: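 AEs in healthy participants given oral test compound or placebo, recorded with grade and relation to treatment. Laboratory analyses, clinical parameters and suicidality were also monitored. Observation ran 360 h after dosing. Summaries were descriptive, with no formal statistics; parts 1–2 blinded and placebo-controlled, part 3 open-label.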

rats = test: Dose ranging and good laboratory practice toxicology studies in rats; assay type: in vivo
healthy participants [2] = details: for Abdominal pain, n occurrences (% of cohort) / All-cause AEs Grade 2, n occurrences (% of cohort) / All-cause AEs Grade 3/4, n occurrences (% of cohort) / All-cause AEs, n occurrences (% of cohort) / Constipation, n occurrences (% of cohort) / Diarrhea, n occurrences (% of cohort) / Drug-related AEs Grade 2, n occurrences (% of cohort) / Drug-related AEs Grade 3/4, n occurrences (% of cohort) / Drug-related AEs, n occurrences (% of cohort) / Headache, n occurrences (% of cohort) / MDSD, n occurrences (% of cohort): N=6

For `C=C(C)[C@@H]1CC[C@]2(NCCN3CCS(=O)(=O)CC3)CC[C@]3(C)[C@H](CC[C@@H]4[C@@]5(C)CC=C(C6=CC[C@@](COc7ncccc7C#N)(C(=O)O)CC6)C(C)(C)[C@@H]5CC[C@]43C)[C@@H]12` [GSK'937], the “Abdominal pain, n occurrences (% of cohort)” value (shortened to “Abdominal pain … (% of cohort)”) (healthy participants [1]; 100 mg PiB fed, N=15) was 0, the “All-cause AEs Grade 2, n occurrences (% of cohort)” value (healthy participants [1]; 100 mg PiB fed, N=15) was 0 and the “All-cause AEs Grade 3/4, n occurrences (% of cohort)” value (healthy participants [1]; 100 mg PiB fed, N=15) was 0. For the same compound, the “All-cause AEs, n occurrences (% of cohort)” value (healthy participants [1]; 100 mg PiB fed, N=15) was 2 (13), the “Constipation, n occurrences (% of cohort)” value (from here on “Constipation … (% of cohort)”) (healthy participants [1]; 100 mg PiB fed, N=15) was 0 and the “Diarrhea, n occurrences (% of cohort)” value (healthy participants [1]; 100 mg PiB fed, N=15) was 0. For the same compound, the “Drug-related AEs Grade 2, n occurrences (% of cohort)” value (healthy participants [1]; 100 mg PiB fed, N=15) was 0, the “Drug-related AEs Grade 3/4, n occurrences (% of cohort)” value (healthy participants [1]; 100 mg PiB fed, N=15) was 0 and the “Drug-related AEs, n occurrences (% of cohort)” value (healthy participants [1]; 100 mg PiB fed, N=15) was 0. For the same compound, the “Headache, n occurrences (% of cohort)” value (healthy participants [1]; 100 mg PiB fed, N=15) was 0, the “MDSD, n occurrences (% of cohort)” value (healthy participants [1]; 100 mg PiB fed, N=15) was 0 and the “Abdominal pain … (% of cohort)” value (healthy participants [1]; 100 mg tablet fasted, N=15) was 0. The “All-cause AEs Grade 2, n occurrences (% of cohort)” value (healthy participants [1]; 100 mg tablet fasted, N=15) was 2 (13), the “All-cause AEs Grade 3/4, n occurrences (% of cohort)” value (healthy participants [1]; 100 mg tablet fasted, N=15) was 0 and the “All-cause AEs, n occurrences (% of cohort)” value (healthy participants [1]; 100 mg tablet fasted, N=15) was 7 (40). The “Constipation … (% of cohort)” value (healthy participants [1]; 100 mg tablet fasted, N=15) was 0, the “Diarrhea, n occurrences (% of cohort)” value (healthy participants [1]; 100 mg tablet fasted, N=15) was 0 and the “Drug-related AEs Grade 2, n occurrences (% of cohort)” value (healthy participants [1]; 100 mg tablet fasted, N=15) was 0. For the same compound, the “Drug-related AEs Grade 3/4, n occurrences (% of cohort)” value (healthy participants [1]; 100 mg tablet fasted, N=15) was 0, the “Drug-related AEs, n occurrences (% of cohort)” value (healthy participants [1]; 100 mg tablet fasted, N=15) was 0 and the “Headache, n occurrences (% of cohort)” value (healthy participants [1]; 100 mg tablet fasted, N=15) was 2 (13). The “MDSD, n occurrences (% of cohort)” value (healthy participants [1]; 100 mg tablet fasted, N=15) was 0, the “Abdominal pain … (% of cohort)” value (healthy participants [1]; 100 mg tablet fed, N=17) was 0 and the “All-cause AEs Grade 2, n occurrences (% of cohort)” value (healthy participants [1]; 100 mg tablet fed, N=17) was 3 (12). For the same compound, the “All-cause AEs Grade 3/4, n occurrences (% of cohort)” value (healthy participants [1]; 100 mg tablet fed, N=17) was 0, the “All-cause AEs, n occurrences (% of cohort)” value (healthy participants [1]; 100 mg tablet fed, N=17) was 7 (24) and the “Constipation … (% of cohort)” value (healthy participants [1]; 100 mg tablet fed, N=17) was 0. The “Diarrhea, n occurrences (% of cohort)” value (healthy participants [1]; 100 mg tablet fed, N=17) was 0, the “Drug-related AEs Grade 2, n occurrences (% of cohort)” value (healthy participants [1]; 100 mg tablet fed, N=17) was 0 and the “Drug-related AEs Grade 3/4, n occurrences (% of cohort)” value (healthy participants [1]; 100 mg tablet fed, N=17) was 0. For the same compound, the “Drug-related AEs, n occurrences (% of cohort)” value (healthy participants [1]; 100 mg tablet fed, N=17) was 0, the “Headache, n occurrences (% of cohort)” value (healthy participants [1]; 100 mg tablet fed, N=17) was 2 (12) and the “MDSD, n occurrences (% of cohort)” value (healthy participants [1]; 100 mg tablet fed, N=17) was 0. For the same compound, the “AEs considered drug- or treatment-related” value (healthy participants [1]; part 3) was “None”, the “changes in laboratory analyses, clinical parameters, or suicidality” value (healthy participants [1]; part 3) was “No significant changes” and the “deaths or SAEs” value (healthy participants [1]; part 3) was “No deaths or SAEs occurred”. For the same compound, the “participants reporting AEs, n of 17” value (healthy participants [1]; part 3 (41%)) was 7, the “no observed adverse effect level” value (rats) was 10 mg/kg/day and the “deaths or SAEs” value (healthy participants [2]; SAD) was “No deaths or SAEs occurred”. For the same compound, the “Abdominal pain … (% of cohort)” value (healthy participants [2]; SAD 10 mg) was 1 (17), the “All-cause AEs Grade 2, n occurrences (% of cohort)” value (healthy participants [2]; SAD 10 mg) was 0 and the “All-cause AEs Grade 3/4, n occurrences (% of cohort)” value (healthy participants [2]; SAD 10 mg) was 0. The “All-cause AEs, n occurrences (% of cohort)” value (healthy participants [2]; SAD 10 mg) was 3 (17), the “Constipation … (% of cohort)” value (healthy participants [2]; SAD 10 mg) was 0 and the “Diarrhea, n occurrences (% of cohort)” value (healthy participants [2]; SAD 10 mg) was 0. The “Drug-related AEs Grade 2, n occurrences (% of cohort)” value (healthy participants [2]; SAD 10 mg) was 0, the “Drug-related AEs Grade 3/4, n occurrences (% of cohort)” value (healthy participants [2]; SAD 10 mg) was 0 and the “Drug-related AEs, n occurrences (% of cohort)” value (healthy participants [2]; SAD 10 mg) was 3 (17). For the same compound, the “Headache, n occurrences (% of cohort)” value (healthy participants [2]; SAD 10 mg) was 1 (17), the “MDSD, n occurrences (% of cohort)” value (healthy participants [2]; SAD 10 mg) was 0 and the “Abdominal pain … (% of cohort)” value (healthy participants [2]; SAD 30 mg) was 0. For the same compound, the “All-cause AEs Grade 2, n occurrences (% of cohort)” value (healthy participants [2]; SAD 30 mg) was 1 (17), the “All-cause AEs Grade 3/4, n occurrences (% of cohort)” value (healthy participants [2]; SAD 30 mg) was 0 and the “All-cause AEs, n occurrences (% of cohort)” value (healthy participants [2]; SAD 30 mg) was 5 (50). For the same compound, the “Constipation … (% of cohort)” value (healthy participants [2]; SAD 30 mg) was 2 (33), the “Diarrhea, n occurrences (% of cohort)” value (healthy participants [2]; SAD 30 mg) was 0 and the “Drug-related AEs Grade 2, n occurrences (% of cohort)” value (healthy participants [2]; SAD 30 mg) was 1 (17). The “Drug-related AEs Grade 3/4, n occurrences (% of cohort)” value (healthy participants [2]; SAD 30 mg) was 0, the “Drug-related AEs, n occurrences (% of cohort)” value (healthy participants [2]; SAD 30 mg) was 1 (17) and the “Headache, n occurrences (% of cohort)” value (healthy participants [2]; SAD 30 mg) was 0. The “MDSD, n occurrences (% of cohort)” value (healthy participants [2]; SAD 30 mg) was 1 (17), the “Abdominal pain … (% of cohort)” value (healthy participants [2]; SAD 80 mg) was 0 and the “All-cause AEs Grade 2, n occurrences (% of cohort)” value (healthy participants [2]; SAD 80 mg) was 0. The “All-cause AEs Grade 3/4, n occurrences (% of cohort)” value (healthy participants [2]; SAD 80 mg) was 0, the “All-cause AEs, n occurrences (% of cohort)” value (healthy participants [2]; SAD 80 mg) was 4 (50) ^f and the “Constipation … (% of cohort)” value (healthy participants [2]; SAD 80 mg) was 0. The “Diarrhea, n occurrences (% of cohort)” value (healthy participants [2]; SAD 80 mg) was 0, the “Drug-related AEs Grade 2, n occurrences (% of cohort)” value (healthy participants [2]; SAD 80 mg) was 0 and the “Drug-related AEs Grade 3/4, n occurrences (% of cohort)” value (healthy participants [2]; SAD 80 mg) was 0. For the same compound, the “Drug-related AEs, n occurrences (% of cohort)” value (healthy participants [2]; SAD 80 mg) was 1 (17), the “Headache, n occurrences (% of cohort)” value (healthy participants [2]; SAD 80 mg) was 1 (17) and the “MDSD, n occurrences (% of cohort)” value (healthy participants [2]; SAD 80 mg) was 0. The “Abdominal pain … (% of cohort)” value (healthy participants [2]; SAD 320 mg) was 1 (17), the “All-cause AEs Grade 2, n occurrences (% of cohort)” value (healthy participants [2]; SAD 320 mg) was 1 (17) and the “All-cause AEs Grade 3/4, n occurrences (% of cohort)” value (healthy participants [2]; SAD 320 mg) was 0. For the same compound, the “All-cause AEs, n occurrences (% of cohort)” value (healthy participants [2]; SAD 320 mg) was 5 (33), the “Constipation … (% of cohort)” value (healthy participants [2]; SAD 320 mg) was 0 and the “Diarrhea, n occurrences (% of cohort)” value (healthy participants [2]; SAD 320 mg) was 1 (17). For the same compound, the “Drug-related AEs Grade 2, n occurrences (% of cohort)” value (healthy participants [2]; SAD 320 mg) was 0, the “Drug-related AEs Grade 3/4, n occurrences (% of cohort)” value (healthy participants [2]; SAD 320 mg) was 0 and the “Drug-related AEs, n occurrences (% of cohort)” value (healthy participants [2]; SAD 320 mg) was 4 (17). The “Headache, n occurrences (% of cohort)” value (healthy participants [2]; SAD 320 mg) was 0, the “MDSD, n occurrences (% of cohort)” value (healthy participants [2]; SAD 320 mg) was 0 and the “Abdominal pain … (% of cohort)” value (healthy participants [2]; SAD 640 mg) was 1 (17). For the same compound, the “All-cause AEs Grade 2, n occurrences (% of cohort)” value (healthy participants [2]; SAD 640 mg) was 2 (17), the “All-cause AEs Grade 3/4, n occurrences (% of cohort)” value (healthy participants [2]; SAD 640 mg) was 0 and the “All-cause AEs, n occurrences (% of cohort)” value (healthy participants [2]; SAD 640 mg) was 8 (67). The “Constipation … (% of cohort)” value (healthy participants [2]; SAD 640 mg) was 1 (17), the “Diarrhea, n occurrences (% of cohort)” value (healthy participants [2]; SAD 640 mg) was 1 (17) and the “Drug-related AEs Grade 2, n occurrences (% of cohort)” value (healthy participants [2]; SAD 640 mg) was 2 (17). For the same compound, the “Drug-related AEs Grade 3/4, n occurrences (% of cohort)” value (healthy participants [2]; SAD 640 mg) was 0, the “Drug-related AEs, n occurrences (% of cohort)” value (healthy participants [2]; SAD 640 mg) was 2 (17) and the “Headache, n occurrences (% of cohort)” value (healthy participants [2]; SAD 640 mg) was 0. For the same compound, the “MDSD, n occurrences (% of cohort)” value (healthy participants [2]; SAD 640 mg) was 4 (67), the “Abdominal pain … (% of cohort)” value (healthy participants [2]; SAD 800 mg) was 0 and the “All-cause AEs Grade 2, n occurrences (% of cohort)” value (healthy participants [2]; SAD 800 mg) was 1 (17). The “All-cause AEs Grade 3/4, n occurrences (% of cohort)” value (healthy participants [2]; SAD 800 mg) was 0, the “All-cause AEs, n occurrences (% of cohort)” value (healthy participants [2]; SAD 800 mg) was 4 (33) and the “Constipation … (% of cohort)” value (healthy participants [2]; SAD 800 mg) was 0. For the same compound, the “Diarrhea, n occurrences (% of cohort)” value (healthy participants [2]; SAD 800 mg) was 2 (33), the “Drug-related AEs Grade 2, n occurrences (% of cohort)” value (healthy participants [2]; SAD 800 mg) was 1 (17) and the “Drug-related AEs Grade 3/4, n occurrences (% of cohort)” value (healthy participants [2]; SAD 800 mg) was 0. For the same compound, the “Drug-related AEs, n occurrences (% of cohort)” value (healthy participants [2]; SAD 800 mg) was 2 (33), the “Headache, n occurrences (% of cohort)” value (healthy participants [2]; SAD 800 mg) was 0 and the “MDSD, n occurrences (% of cohort)” value (healthy participants [2]; SAD 800 mg) was 1 (17).
